ChEMBL document CHEMBL2375359, “Synthesis and antibacterial evaluation of novel pleuromutilin derivatives” (2013)
≈ marks a conversion by molar mass, not a printed value.

System: Streptococcus agalactiae
Experiment: Antibacterial activity against Streptococcus agalactiae at 80 ug/ml after 24 hrs by Oxford cup assay
Format: functional
Details: read-out: IZ
Method in brief: (§1)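 Oxford cup diffusion with clinical isolates. Inoculum made in 0.9% saline to a McFarland standard and spread evenly on nutrient agar. Compound solutions, prepared as for the agar dilution test, were added at the stated concentration to Oxford cups set equidistant on the agar surface. Inhibition zones were measured after 24 h at 37 °C.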

Compared with `C=C[C@]1(C)C[C@@H](OC(=O)CSC(C)(C)CNC(=O)c2ccccc2C)[C@]2(C)[C@H](C)CC[C@]3(CCC(=O)[C@H]32)[C@@H](C)[C@@H]1O`, `C=C[C@]1(C)C[C@@H](OC(=O)CSC(C)(C)CNC(=O)c2ccc(OC)cc2)[C@]2(C)[C@H](C)CC[C@]3(CCC(=O)[C@H]32)[C@@H](C)[C@@H]1O` is higher in zone of inhibition at 80 µg/mL: 10 mm for the first, 16 mm for the second.

System: Streptococcus agalactiae
Experiment: Antibacterial activity against Streptococcus agalactiae at 160 ug/ml after 24 hrs by Oxford cup assay
Format: functional
Details: read-out: IZ
Method in brief: as §1

Compared with `C=C[C@]1(C)C[C@@H](OC(=O)CSC(C)(C)CNC(=O)c2ccccc2C)[C@]2(C)[C@H](C)CC[C@]3(CCC(=O)[C@H]32)[C@@H](C)[C@@H]1O`, `C=C[C@]1(C)C[C@@H](OC(=O)CSC(C)(C)CNC(=O)c2ccc(OC)cc2)[C@]2(C)[C@H](C)CC[C@]3(CCC(=O)[C@H]32)[C@@H](C)[C@@H]1O` is higher in zone of inhibition at 160 µg/mL: 10.9 mm for the first, 15.9 mm for the second.

System: Escherichia coli
Experiment: Antibacterial activity against Escherichia coli at 80 ug/ml after 24 hrs by Oxford cup assay
Format: functional
Details: read-out: IZ
Method in brief: as §1

First: C=C[C@]1(C)C[C@@H](OC(=O)CSC(C)(C)CNC(=O)c2ccccc2C)[C@]2(C)[C@H](C)CC[C@]3(CCC(=O)[C@H]32)[C@@H](C)[C@@H]1O
Second: C=C[C@]1(C)C[C@@H](OC(=O)CSC(C)(C)CNC(=O)c2ccc(OC)cc2)[C@]2(C)[C@H](C)CC[C@]3(CCC(=O)[C@H]32)[C@@H](C)[C@@H]1O
The zone of inhibition at 80 µg/mL of the first is lower: 12.1 mm for the first, 15.7 mm for the second.

System: Streptococcus agalactiae
Experiment: Antibacterial activity against Streptococcus agalactiae at 320 ug/ml after 24 hrs by Oxford cup assay
Format: functional
Details: read-out: IZ
Method in brief: as §1

Going from `C=C[C@]1(C)C[C@@H](OC(=O)CSC(C)(C)CNC(=O)c2ccccc2C)[C@]2(C)[C@H](C)CC[C@]3(CCC(=O)[C@H]32)[C@@H](C)[C@@H]1O` to `C=C[C@]1(C)C[C@@H](OC(=O)CSC(C)(C)CNC(=O)c2ccc(OC)cc2)[C@]2(C)[C@H](C)CC[C@]3(CCC(=O)[C@H]32)[C@@H](C)[C@@H]1O`, the zone of inhibition at 320 µg/mL rises from 12.4 mm to 16.6 mm.

System: Escherichia coli
Experiment: Antibacterial activity against Escherichia coli at 160 ug/ml after 24 hrs by Oxford cup assay
Format: functional
Details: read-out: IZ
Method in brief: as §1

Compared with `C=C[C@]1(C)C[C@@H](OC(=O)CSC(C)(C)CNC(=O)c2ccccc2C)[C@]2(C)[C@H](C)CC[C@]3(CCC(=O)[C@H]32)[C@@H](C)[C@@H]1O`, `C=C[C@]1(C)C[C@@H](OC(=O)CSC(C)(C)CNC(=O)c2ccc(OC)cc2)[C@]2(C)[C@H](C)CC[C@]3(CCC(=O)[C@H]32)[C@@H](C)[C@@H]1O` is higher in zone of inhibition at 160 µg/mL: 13.7 mm for the first, 17.1 mm for the second.

System: Escherichia coli
Experiment: Antibacterial activity against Escherichia coli at 320 ug/ml after 24 hrs by Oxford cup assay
Format: functional
Details: read-out: IZ
Method in brief: as §1

Going from `C=C[C@]1(C)C[C@@H](OC(=O)CSC(C)(C)CNC(=O)c2ccccc2C)[C@]2(C)[C@H](C)CC[C@]3(CCC(=O)[C@H]32)[C@@H](C)[C@@H]1O` to `C=C[C@]1(C)C[C@@H](OC(=O)CSC(C)(C)CNC(=O)c2ccc(OC)cc2)[C@]2(C)[C@H](C)CC[C@]3(CCC(=O)[C@H]32)[C@@H](C)[C@@H]1O`, the zone of inhibition at 320 µg/mL rises from 15 mm to 18.5 mm.

System: Staphylococcus epidermidis
Experiment: Antibacterial activity against methicillin-resistant Staphylococcus epidermidis at 80 ug/ml after 24 hrs by Oxford cup assay
Format: functional
Details: read-out: IZ
Method in brief: (§2)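 Oxford cup diffusion: clinical isolate inoculum in 0.9% saline set by McFarland standard, spread evenly on nutrient agar. Cups placed equidistant on the surface and filled with compound solutions prepared as for the agar dilution test, at several concentrations. Inhibition zone measured after 24 h at 37 °C.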

Going from `C=C[C@]1(C)C[C@@H](OC(=O)CSC(C)(C)CNC(=O)c2ccccc2C)[C@]2(C)[C@H](C)CC[C@]3(CCC(=O)[C@H]32)[C@@H](C)[C@@H]1O` to `C=C[C@]1(C)C[C@@H](OC(=O)CSC(C)(C)CNC(=O)c2ccc(OC)cc2)[C@]2(C)[C@H](C)CC[C@]3(CCC(=O)[C@H]32)[C@@H](C)[C@@H]1O`, the zone of inhibition at 80 µg/mL rises from 10.7 mm to 14.4 mm.

System: Staphylococcus epidermidis
Experiment: Antibacterial activity against methicillin-resistant Staphylococcus epidermidis at 160 ug/ml after 24 hrs by Oxford cup assay
Format: functional
Details: read-out: IZ
Method in brief: as §2

Compared with `C=C[C@]1(C)C[C@@H](OC(=O)CSC(C)(C)CNC(=O)c2ccccc2C)[C@]2(C)[C@H](C)CC[C@]3(CCC(=O)[C@H]32)[C@@H](C)[C@@H]1O`, `C=C[C@]1(C)C[C@@H](OC(=O)CSC(C)(C)CNC(=O)c2ccc(OC)cc2)[C@]2(C)[C@H](C)CC[C@]3(CCC(=O)[C@H]32)[C@@H](C)[C@@H]1O` is higher in zone of inhibition at 160 µg/mL: 12.9 mm for the first, 15.2 mm for the second.

System: Staphylococcus epidermidis
Experiment: Antibacterial activity against methicillin-resistant Staphylococcus epidermidis at 320 ug/ml after 24 hrs by Oxford cup assay
Format: functional
Details: read-out: IZ
Method in brief: as §2

First: C=C[C@]1(C)C[C@@H](OC(=O)CSC(C)(C)CNC(=O)c2ccccc2C)[C@]2(C)[C@H](C)CC[C@]3(CCC(=O)[C@H]32)[C@@H](C)[C@@H]1O
Second: C=C[C@]1(C)C[C@@H](OC(=O)CSC(C)(C)CNC(=O)c2ccc(OC)cc2)[C@]2(C)[C@H](C)CC[C@]3(CCC(=O)[C@H]32)[C@@H](C)[C@@H]1O
The zone of inhibition at 320 µg/mL of the first is lower: 13.8 mm for the first, 18.3 mm for the second.

System: Staphylococcus aureus
Experiment: Antibacterial activity against methicillin-resistant Staphylococcus aureus at 80 ug/ml after 24 hrs by Oxford cup assay
Format: functional
Details: read-out: IZ
Method in brief: as §2

First: C=C[C@]1(C)C[C@@H](OC(=O)CSC(C)(C)CNC(=O)c2ccccc2C)[C@]2(C)[C@H](C)CC[C@]3(CCC(=O)[C@H]32)[C@@H](C)[C@@H]1O
Second: C=C[C@]1(C)C[C@@H](OC(=O)CSC(C)(C)CNC(=O)c2ccc(OC)cc2)[C@]2(C)[C@H](C)CC[C@]3(CCC(=O)[C@H]32)[C@@H](C)[C@@H]1O
The zone of inhibition at 80 µg/mL of the first is lower: 10.3 mm for the first, 15.3 mm for the second.

System: Staphylococcus aureus
Experiment: Antibacterial activity against methicillin-resistant Staphylococcus aureus at 160 ug/ml after 24 hrs by Oxford cup assay
Format: functional
Details: read-out: IZ
Method in brief: as §2

First: C=C[C@]1(C)C[C@@H](OC(=O)CSC(C)(C)CNC(=O)c2ccccc2C)[C@]2(C)[C@H](C)CC[C@]3(CCC(=O)[C@H]32)[C@@H](C)[C@@H]1O
Second: C=C[C@]1(C)C[C@@H](OC(=O)CSC(C)(C)CNC(=O)c2ccc(OC)cc2)[C@]2(C)[C@H](C)CC[C@]3(CCC(=O)[C@H]32)[C@@H](C)[C@@H]1O
The zone of inhibition at 160 µg/mL of the first is lower: 11.8 mm for the first, 18.4 mm for the second.

System: Staphylococcus aureus
Experiment: Antibacterial activity against methicillin-resistant Staphylococcus aureus at 320 ug/ml after 24 hrs by Oxford cup assay
Format: functional
Details: read-out: IZ
Method in brief: as §2

First: C=C[C@]1(C)C[C@@H](OC(=O)CSC(C)(C)CNC(=O)c2ccccc2C)[C@]2(C)[C@H](C)CC[C@]3(CCC(=O)[C@H]32)[C@@H](C)[C@@H]1O
Second: C=C[C@]1(C)C[C@@H](OC(=O)CSC(C)(C)CNC(=O)c2ccc(OC)cc2)[C@]2(C)[C@H](C)CC[C@]3(CCC(=O)[C@H]32)[C@@H](C)[C@@H]1O
The zone of inhibition at 320 µg/mL of the first is lower: 12.3 mm for the first, 19.7 mm for the second.

System: Streptococcus agalactiae
Experiment: Antibacterial activity against Streptococcus agalactiae after 48 hrs by agar dilution method
Format: functional
Details: not given
Method in brief: (§3)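 Agar dilution per NCCLS on clinical isolates. 2-fold serial dilutions of compound (2 mL) mixed into 18 mL hot Mueller-Hinton agar. Inoculum from blood slants, adjusted to approx. 10⁵–10⁶ cfu/mL in sterile 0.90% NaCl, then spotted onto the plates. Incubated 36.5 °C, 48 h. MIC is the lowest concentration giving complete growth inhibition. Run in triplicate at pH 7.40.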

`C=C[C@]1(C)C[C@@H](OC(=O)CSC(C)(C)CNC(=O)c2ccccc2C)[C@]2(C)[C@H](C)CC[C@]3(CCC(=O)[C@H]32)[C@@H](C)[C@@H]1O` and `C=C[C@]1(C)C[C@@H](OC(=O)CSC(C)(C)CNC(=O)c2ccc(OC)cc2)[C@]2(C)[C@H](C)CC[C@]3(CCC(=O)[C@H]32)[C@@H](C)[C@@H]1O` are the same in MIC: 0.5 µg/mL (≈ 0.856 µM) for the first, 0.5 µg/mL (≈ 0.834 µM) for the second.

System: Escherichia coli
Experiment: Antibacterial activity against Escherichia coli after 48 hrs by agar dilution method
Format: functional
Details: not given
Method in brief: as §3

First: C=C[C@]1(C)C[C@@H](OC(=O)CSC(C)(C)CNC(=O)c2ccccc2C)[C@]2(C)[C@H](C)CC[C@]3(CCC(=O)[C@H]32)[C@@H](C)[C@@H]1O
Second: C=C[C@]1(C)C[C@@H](OC(=O)CSC(C)(C)CNC(=O)c2ccc(OC)cc2)[C@]2(C)[C@H](C)CC[C@]3(CCC(=O)[C@H]32)[C@@H](C)[C@@H]1O
The MIC of the first is 2-fold higher: 2 µg/mL (≈ 3.43 µM) for the first, 1 µg/mL (≈ 1.67 µM) for the second.

System: Staphylococcus epidermidis
Experiment: Antibacterial activity against methicillin-resistant Staphylococcus epidermidis after 48 hrs by agar dilution method
Format: functional
Details: not given
Method in brief: (§4)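 Agar dilution per NCCLS: 2-fold serial dilutions incorporated into hot Mueller-Hinton agar. Clinical isolates grown from blood slants, suspended in sterile 0.90% NaCl to about 10⁵–10⁶ cfu/mL, spotted onto plates. Incubation 36.5 °C, 48 h. MIC taken as the lowest concentration giving complete growth inhibition. Run in triplicate at pH 7.40.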

Going from `C=C[C@]1(C)C[C@@H](OC(=O)CSC(C)(C)CNC(=O)c2ccccc2C)[C@]2(C)[C@H](C)CC[C@]3(CCC(=O)[C@H]32)[C@@H](C)[C@@H]1O` to `C=C[C@]1(C)C[C@@H](OC(=O)CSC(C)(C)CNC(=O)c2ccc(OC)cc2)[C@]2(C)[C@H](C)CC[C@]3(CCC(=O)[C@H]32)[C@@H](C)[C@@H]1O`, the MIC falls from 16 µg/mL (≈ 27.4 µM) to 2 µg/mL (≈ 3.33 µM) (8-fold).

System: Staphylococcus aureus
Experiment: Antibacterial activity against methicillin-resistant Staphylococcus aureus after 48 hrs by agar dilution method
Format: functional
Details: not given
Method in brief: as §4

`C=C[C@]1(C)C[C@@H](OC(=O)CSC(C)(C)CNC(=O)c2ccccc2C)[C@]2(C)[C@H](C)CC[C@]3(CCC(=O)[C@H]32)[C@@H](C)[C@@H]1O` and `C=C[C@]1(C)C[C@@H](OC(=O)CSC(C)(C)CNC(=O)c2ccc(OC)cc2)[C@]2(C)[C@H](C)CC[C@]3(CCC(=O)[C@H]32)[C@@H](C)[C@@H]1O` are the same in MIC: 0.25 µg/mL (≈ 0.428 µM) for the first, 0.25 µg/mL (≈ 0.417 µM) for the second.
